# The list is not random: actives were taken first. Their share in the collection is about 2.7%.
# RAM inhibit – blocks the yeast RAM network; S. cerevisiae dse1pr::URA3 reporter, 5-FOA growth OD615, 2 d; analog-sensitive cbk1-as2 kinase mutant strain; inhibition, % at 50 µM; actives 1.8% (n = 190,000);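 active = inhibition above a set limit, 3 SD over mean compound inhibition, cut at about 8.4% in these data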;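 also: 0% = DMSO-only wells with no growth and 100% = 10 µM 1-NA-PP1 full growth; inhibition rescues growth on 5-FOA so higher OD means more RAM inhibition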
# SDO1 yeast rescue – restores growth of sdo1-depleted yeast. S. cerevisiae sdo1-depleted JHY4D growth rescue, OD600 30 h; stronger effect = higher value; pdr5 snq2 efflux-pump mutant strain. z-score at 10 µM. actives 0.21% (n = 140,000);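 active = z-score above 3 at both the 24 hr and the 30 hr optical density reads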;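 also: z-score against mean and SD of all compound wells on the same plate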
# Yeast lifespan up – extends the lifespan of yeast; S. cerevisiae growth with nicotinamide, OD615; deaD strain in restrictive glucose medium; inhibition of the nicotinamide effect, % at 10 µM; actives 0.68% (n = 130,000); AID 775;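 active = inhibition above a set limit, placed 3 SD over the median of all compounds, cut at about 26% in these data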;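 also: 0% = nicotinamide-treated wells and 100% = cells grown without nicotinamide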
#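 Buffer or medium: CSMM-D glucose medium, restrictive; test system: modified budding yeast, DeaD strain; compound: single dose 10 µM compound, 0.25% DMSO; schedule: culture preincubation 4 h, compound exposure 48 h, both 30 °C; detection: optical density (absorbance) at 615 nm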
# BB579 growth dn – yeast BB579 growth reduction in restrictive medium; S. cerevisiae BB579 growth, OD615, 48 h; inhibition, % at 10 µM; actives 0.51% (n = 140,000); AID 804;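 active = inhibition above a set limit, 3 SD over the mean compound inhibition, cut at about 44% in these data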
#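 Assay system – yeast BB579 (DeaD) · Dosing – single compound dose of 10 µM, 0.25% DMSO final · Detection – OD615 turbidity measurement · Buffer or medium – CSMM-D restrictive synthetic medium containing dextrose (glucose) · Benchmarks – positive control amphotericin B 10 µg/mL · Incubation – 48 h exposure, 30 °C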
# Numbers without * were called inactive; nt = no result shown.
SMILES,RAM inhibit,SDO1 yeast rescue,Yeast lifespan up,BB579 growth dn
Cc1cc(Cl)ccc1Oc1ccccc1C(=O)CC#N,0,nt,nt,nt
O=C(CSc1c(Cl)cccc1Cl)N1CCC(c2nc3ccccc3s2)CC1,9.4*,-1.8,-2,-59
Cn1c(CSc2ccccc2)c(C#N)c2ccccc21,4,-2,-8,-57
CCC(Sc1nc(C)cc(C)n1)C(=O)NC1=NN=C(c2ccc(C)cc2)CS1 (stereo not drawn),2,-0.57,-8,-20
O=C(/C=C/c1ccc(Br)cc1)Nc1ccc(S(=O)(=O)Nc2ncccn2)cc1,9.8*,nt,nt,nt
Cc1cc2c(ncn2C)c(NS(=O)(=O)c2ccc(Cl)cc2)c1C,-1,nt,nt,nt
CC(c1ccco1)N(C(=O)c1ccccc1NS(=O)(=O)c1ccc(Cl)c([N+](=O)[O-])c1)c1ccccn1 (stereo not drawn),1,-1.8,40*,-25
CCCOC(=O)c1ccc(Oc2cn[nH]c2-c2ccc(OC)cc2O)cc1,5,-1.8,-7,69*
O=C(NC(=S)N1CCc2ccccc21)c1ccccc1Br,0,-1.4,27*,-24
O=[N+]([O-])c1ccc(C2CCCC/C2=N/OCc2ccccc2F)c([N+](=O)[O-])c1 (stereo not drawn),8,-0.02,-5,-34
COC(=O)c1ccc(-n2nnnc2SCc2ccccc2OC)cc1,9.6*,0.11,-6,-15
CCCSC1=N/C(=C\c2ccc([N+](=O)[O-])o2)C(=O)S1,1,nt,nt,nt
CN1C(=O)C(O)(CC(=O)c2ccccc2O)c2cc(Br)ccc21 (stereo not drawn),-1,0.48,-10,54*
COc1ccc(/C=C2/N=C(SCC(=O)Nc3cc(C)on3)N(c3ccccc3)C2=O)cc1,5,0.09,2,-43
CC(=O)NS(=O)(=O)c1ccc(NC(=O)CN2C(=O)C3C4C=CC(C4)C3C2=O)cc1 (stereo not drawn),1,0.64,3,-29
Cn1c(=O)c2c(nc(Br)n2Cc2ccccc2Cl)n(C)c1=O,2,-0.43,0,-17
CCOCCCNC(=O)CNC(=S)N(Cc1ccc(C)cc1)Cc1ccco1,1,nt,nt,nt
O=C(COc1ccc(Cl)cc1)NCc1nnc(SCC(=O)N2CCCCCC2)o1,5,nt,nt,nt
Oc1ccc(Cl)cc1C=Nc1ccccc1Br,0,0.1,24,-40
CN1CCS/C1=C/C=C1/SC(=S)N(Cc2ccccc2)C1=O,9.6*,-0.5,1,-6
Cc1ccccc1/C=N/Nc1ccnc2cc(Cl)ccc12,2,-1.9,-4,-34
CC1=CC2CC1C1C(=O)N(c3ccc(S(=O)(=O)Nc4nc(C)cc(C)n4)cc3)C(=O)C21 (stereo not drawn),9.8*,0.09,3,-7
O=C(Nc1scc(-c2cccs2)c1C(=O)O)c1cccs1,3,0.54,35*,-10
Cc1cc(NC(=O)c2cc(C(C)C)on2)nn1Cc1ccc(Cl)cc1,9.3*,-1.1,-6,-37
COc1ccccc1CC(=O)Nc1cc2oc3ccccc3c2cc1OC,5,0.67,-11,-26
SMILES,RAM inhibit,SDO1 yeast rescue,Yeast lifespan up,BB579 growth dn
Cc1ccccc1OS(=O)(=O)c1cn(C)c(=O)n(C)c1=O,4,nt,nt,nt
COc1ccc(OC)c(Cc2nnc(CCC(=O)NCc3nc4ccccc4s3)o2)c1,3,nt,nt,nt
CCN(C(=O)COC(=O)c1ccc(OCc2c(C)noc2C)cc1)c1ccccc1,3,5.2,4,-29
CC(C)C(C(=O)Nc1ccc(N2CCOCC2)cc1)N1C(=O)c2ccccc2C1=O (stereo not drawn),9.3*,-0.64,3,-48
O=C(O)Cc1ccc(N=Cc2c(O)ccc3ccccc23)cc1,0,-0.62,57*,-30
Cc1ccc(-c2nc(SCC(=O)Nc3cc(S(=O)(=O)N4CCCCC4)ccc3Cl)n[nH]2)cc1,9.5*,-0.58,5,-32
Cc1oc(C)c2c(=O)ccc3c(c12)OC(N)=C(C#N)C3c1ccccc1Cl (stereo not drawn),8.8*,-1.3,6,-44
Cn1c2ccccc2c(=O)c2c(=O)n(-c3ccccc3)c(C3CCCCC3)nc21,4,-1.4,2,-33
CCOC(=O)c1c(-c2ccc(C)o2)csc1NC(=O)CN1CCN(CC)CC1,2,-0.26,-15,18
CCN(CC)C(=O)Cn1cc(C(=O)C(=O)NCCCn2ccnc2)c2ccccc21,-1,nt,nt,nt
Cc1cc(C(=O)CSc2ccc(F)cc2)cc(C)c1OC(=S)N(C)C,8.8*,0.32,-6,-54
CN1CCN(C2=Cc3cc(Cl)ccc3Sc3cc(F)ccc32)CC1,3,-2.1,nt,98*
O=C(Nc1cccc(S(=O)(=O)N2CCCCC2)c1)c1ccccc1NS(=O)(=O)c1ccc(F)cc1,3,0.77,-3,-35
COc1cc2c(cc1NC(=O)C(C)N1CCN(S(=O)(=O)c3ccc(C)c(C)c3)CC1)oc1ccccc12 (stereo not drawn),3,-1,-3,-92
COc1cccc(C(=O)O/N=C(\N)c2ccncc2)c1,4,1,-25,6
COCCCNC(=O)C1CCC(CNS(=O)(=O)c2ccc(C)cc2)CC1 (stereo not drawn),0,nt,nt,nt
CCOC(=O)CC(=O)CSc1nc2c(sc(=S)n2-c2ccc(OCC)cc2)c(=O)[nH]1,8.7*,-0.08,14,-36
Cn1c(=O)c2c(nc(SCc3ccccc3)n2Cc2ccc(Cl)cc2)n(C)c1=O,8.9*,-0.51,nt,-29
Cc1ccc(-c2cc(-c3ccccc3C)[nH]n2)c(O)c1,5,-2.5,nt,100*
CCOc1ccc(Cl)cc1S(=O)(=O)N1CCN(c2ccc(F)cc2)CC1,9.0*,-1.3,-4,-32
O=C(O/N=C\c1ccc(N2CCCCC2)c([N+](=O)[O-])c1)c1ccc(Cl)cc1Cl,10*,-0.27,-6,-50
CN(C)S(=O)(=O)c1cc(NC(=O)COC(=O)Cc2cccc3ccccc23)ccc1Cl,8.7*,-1.1,-1,-20
CCc1ccc(OCC(=O)NC(NC(=S)Nc2ccc(Cl)cc2)C(Cl)(Cl)Cl)cc1 (stereo not drawn),9.5*,-1.1,7,-20
COc1ccc(C)cc1NC(=O)C(Sc1nnc(Nc2cc(C)ccc2OC)s1)c1ccccc1 (stereo not drawn),8.5*,-0.09,9,-60
Cc1ccc(-n2nnnc2SCc2nnc(-c3ccccc3Br)o2)cc1,10*,-0.34,-10,-91
SMILES,RAM inhibit,SDO1 yeast rescue,Yeast lifespan up,BB579 growth dn
Cc1ccc(S(=O)(=O)N(C)CC(O)Cn2c3ccccc3c3ccccc32)cc1 (stereo not drawn),8.6*,-2.1,-3,-27
COC(=O)c1sc2ccccc2c1-n1cccc1C(=O)C(=O)Nc1ccc(C)cc1,6,-1.8,38*,-54
COc1ccc2oc(=O)c(C(=O)NCc3ccco3)cc2c1,1,nt,nt,nt
CNC(=S)N/N=C(\C)c1ccc(N2CCOCC2)cc1,0,2.3,-6,70*
Cc1cc(Cl)ccc1C(=O)C1CCCN(C(=O)c2snnc2C)C1 (stereo not drawn),1,nt,nt,nt
O=C(C1=C[C@@H](c2ccc3c(c2)OCO3)C[C@@H](OCc2ccc(CO)cc2)O1)N1CCOCC1,11*,nt,nt,nt
O=C(NC1CCCC1)C1CCCN(S(=O)(=O)c2cccc3cccnc23)C1 (stereo not drawn),8.7*,-0.48,-4,-73
COc1ccc(NS(=O)(=O)c2cc(NC(=O)CNC(=O)c3ccc(C)s3)ccc2Cl)cc1,10*,0.95,5,-18
Cc1cc(C)n2c(SCC(=O)N(CC(C)C)c3c(N)n(CC(C)C)c(=O)[nH]c3=O)nnc2n1,2,nt,nt,nt
Cc1ccc(S(=O)(=O)N(C(=O)c2ccncc2)c2ccc(OC(=O)c3ccncc3)c3ccccc23)c(C)c1,8,-0.39,37*,-70
CCOC(=O)c1c(-c2ccc(F)cc2)csc1/N=C/N(C)C,1,nt,nt,nt
CCOC(=O)c1c(NC(=O)c2cccs2)sc(C)c1CC,11*,-0.14,-29,3
Cc1ccc2cc(C#N)c(SCC(=O)N3CCCc4ccccc43)nc2c1C,9.2*,0.14,-2,-48

# Assay outcomes from PubChem BioAssay.
